# According to the M2OR odorant receptor database:
# Substitutions are numbered along the chain they refer to.
# Legend:
# Conditions in all cases: stereoisomer not certain
# OR2W1 (Homo sapiens) = target: T1, OR2W1 (Homo sapiens) (UniProt Q9Y3N9)
# T1 sequence (whole entry): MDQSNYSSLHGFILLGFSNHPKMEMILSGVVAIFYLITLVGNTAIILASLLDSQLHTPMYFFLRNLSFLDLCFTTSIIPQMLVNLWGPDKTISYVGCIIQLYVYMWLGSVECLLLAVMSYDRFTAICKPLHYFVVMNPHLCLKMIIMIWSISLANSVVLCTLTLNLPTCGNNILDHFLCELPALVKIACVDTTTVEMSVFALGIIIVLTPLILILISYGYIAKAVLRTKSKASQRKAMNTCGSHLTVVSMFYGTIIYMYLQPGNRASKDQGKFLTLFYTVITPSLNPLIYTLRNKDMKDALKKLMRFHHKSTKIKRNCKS
# How it was run: (§1)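 Values were gathered from published papers (main text and supplementary material), with extra details requested from the original authors when needed, and checked for typos and inconsistencies. Each receptor–molecule pair is called responsive (active) if the original authors judged the measured signal statistically different from baseline, and non-responsive (inactive) otherwise. Assay methods varied by source, often transient mammalian cell-line luciferase assays. Recorded details include cell line, G-protein, co-transfected protein and tags.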
# OR2W1 [1] = test system: T2, OR2W1
# T2 sequence (whole entry): T1 sequence (whole entry) with D296N
# How it was run: as §1
# OR2W1 [2] = test system: T3, OR2W1; remark: listed apart in the source
# T3 sequence (whole entry): T1 sequence (whole entry) with M81V
# How it was run: as §1
SMILES,odorant receptor agonist call (OR2W1 (Homo sapiens)),odorant receptor agonist call (OR2W1 [1]),odorant receptor agonist call (OR2W1 [2])
CSSCc1ccccc1,active,active,active
CCOC(=O)c1ccccc1,active,active,active
CCCCCC(=O)OCC,active,active,active
CCOC(=O)CCSC,active,active,active
CCOC(=O)C(C)CC (stereo not drawn),active,active,inactive
COc1ccc(C)cc1O,inactive,active,inactive
OCCCc1ccccc1,active,active,active
COCCC(C)(C)S,active,active,inactive
CCCCCCCC1CCC(=O)O1 (stereo not drawn),active,active,active
CC(=O)OCCC(C)C,active,active,active
O=c1ccc2ccccc2o1,active,active,inactive
CCCCC=CC=CC=O,active,active,active
c1coc(CSCc2ccco2)c1,active,active,active
CCC(C)COC(C)=O (stereo not drawn),inactive,active,active
CC(C)(S)CCOC=O,active,active,active
CCCCCC=CCCC=O,active,active,inactive
CCC=CCCOC(C)=O,active,active,active
OCCc1ccccc1,active,active,inactive
CCCCCC=CC=CC=O,active,active,active
CCCC(S)CCO (stereo not drawn),active,active,inactive
C=Cc1ccc(O)cc1,active,active,active
CCCCCc1ccccn1,active,active,active
CCCCCCCCCC(=O)OCC,active,active,active
OCC=Cc1ccccc1,active,active,active

SMILES,odorant receptor agonist call (OR2W1 (Homo sapiens)),odorant receptor agonist call (OR2W1 [1]),odorant receptor agonist call (OR2W1 [2])
CCCC(=O)OC,active,active,active
CCCCCCCC(C)=O,active,active,active
C=CC(=O)CCCCC,active,active,active
CCc1ccc(O)cc1,active,active,active
C=C1CCC2(C(C)C)CC12 (stereo not drawn),active,active,inactive
CC(=O)OCC=Cc1ccccc1,active,active,active
CCC=CCCC=CC=O,active,active,active
CC(C)=CCCC(C)=CCO,inactive,,inactive
CC1=CCC(C(C)C)C=C1 (stereo not drawn),active,active,inactive
CCc1cccc(O)c1,active,active,inactive
CSSCc1ccco1,active,active,active
COC(=O)C=Cc1ccccc1,active,active,active
CCCSSSCCC,active,active,inactive
CC1=CCC(C(C)(C)S)CC1 (stereo not drawn),active,active,inactive
CCCCCC(C)O (stereo not drawn),active,active,active
CCCCCCOC(C)=O,active,active,active
CCCCC(=O)OCC,active,active,active
CCCCCCCC(=O)[O-].[H+],active,active,inactive
CCCCC1OC(=O)CC1C (stereo not drawn),active,active,active
CC=Cc1ccc(OC)cc1,active,active,active
CCCCCC=CC=O,active,active,inactive
CCCCCCC1CCC(=O)O1 (stereo not drawn),active,active,active
CCC(C)CO (stereo not drawn),active,active,active
CCOC(=O)C1CCCCC1,active,active,inactive
